pIC50: −log10 of the molar value.
How the values were obtained:
Format in all cases: functional, cell-based, Homo sapiens
A2780 = experiment: Growth and colony formation inhibition of A2780 ovarian cancer cell lines
How it was run: (§1)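 Colony formation assay in A2780 (wt p53) and SW626 (mutant p53) monolayers, RPMI 1640 with 10% FBS and 2 mM L-glutamine, 37 °C, 5% CO2. 300–500 cells/well, attached 1 day, then serially diluted drug. Exposure 7 days for A2780, 10 days for SW626. Colonies fixed and stained with 0.1% crystal violet in methanol, then counted. IC50 extrapolated. Mean ± SD of three experiments.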

SK-OV-3 = experiment: Growth and colony formation inhibition of SKOV-3 ovarian cancer cell lines
How it was run: (§2)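 Colony formation in PA-1 (wt p53, 7 days of drug) and SKOV-3 (p53-null, 10 days of drug). Both in RPMI 1640 with 10% FBS and 2 mM L-glutamine, 300–500 cells/well, attached 1 day. Colonies stained with 0.1% crystal violet in methanol and counted. IC50 extrapolated; three experiments. Also an MTT assay: PA-1 1000 cells/well, 1 day attachment, 5 days of drug; SKOV-3 600 cells/well, 2 days attachment, 7 days of drug. MTT 5 h, DMSO, read at 570/630 nm; four experiments.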

[1] = Growth and colony formation inhibition of SW626 ovarian cancer cell lines; how it was run: as §1
[2] = Growth and colony formation inhibition of PA-1 ovarian cancer cell lines; how it was run: as §2
[3] = Growth and colony formation inhibition of VM-1 leukemia cancer cell lines
How it was run: (§3)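 CEM and teniposide-resistant CEM/VM-1 leukemia cells in suspension, MEM with 10% FBS and 2 mM L-glutamine, 37 °C, 5% CO2. Exponentially growing cells seeded in triplicate at 3 × 10^5 cells/mL. Drugs dissolved in DMSO or PBS, serially diluted, 48 h exposure. Growth inhibition by Coulter counting. IC50 extrapolated from the concentration–% inhibition plot. Mean ± SD of three experiments.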

CCRF-CEM = experiment: Growth and colony formation inhibition of CEM leukemia cancer cell lines; how it was run: as §3

Substance | pIC50 (A2780) | pIC50 (SK-OV-3) | pIC50 [1] | pIC50 [2] | pIC50 [3] | pIC50 (CCRF-CEM)
3-(7a-Chloro-7-diisopropylamino-hexahydro-6-oxa-1,3a-diaza-platinum-7lambda*5*-phospha-inden-7-yloxy)-propionitrile | 3.90 | < 3.70 | < 3.70 | 3.78 |  | 
Amminedichloro(2-hydroxyethylamine)platinum (II) |  | 4.89 |  | 6.15 |  | 
Amminedichloro(4-hydroxybutylamine)platinum (II) |  | 5.22 |  | 6.40 |  | 
Amminetetrachloro(4-hydroxybutylamine)platinum(IV) |  | 5.05 |  | 6.70 |  | 
Amminetetrachloro(4-hydroxyethylamine)platinum(IV) |  | 5.00 |  | 6.05 |  | 
CARBOPLATIN |  | 4.55 |  | 5.62 |  | 
CISPLATIN | 6.22 | 6.30 | 6.30 | 6.52 | > 6.00 | > 6.00
DICHLORO(AMMINO ETHYLAMMINO ETHANOL) PLATINUM(II) [listing 1 of 2 here] |  | 4.52 |  | 5.54 |  | 
DICHLORO(AMMINO ETHYLAMMINO ETHANOL) PLATINUM(II) [listing 2 of 2 here] |  | 4.59 |  | 5.77 |  | 
Dichloro diacetyl oxy-(amino ethylamino ethanol) platinum | 5.55 | 4.62 | 4.55 | 5.82 | 5.15 | 5.15
Dichlorodi(3-hydroxypropylamine)platinum (II) |  | 4.70 |  | 5.92 |  | 
Dichlorodi(4-hydroxybutylamine)platinum (II) |  | 4.64 |  | 5.82 |  | 
Dichlorodiacetyl oxy-(ammino acetoxy butylammino ethanol) platinum (II) |  | 4.66 |  | 6.10 |  | 
Dichlorodiacetyl oxy-(ammino acetoxy ethylammino ethanol) platinum (II) |  | 5.00 |  | 5.55 |  | 
Tetrachlorodi(3-hydroxypropylamine)platinum(IV) | 5.80 | 5.00 | 5.52 | 6.22 | 5.30 | 5.10
Tetrachlorodi(4-hydroxybutylamine)platinum(IV) | 5.66 | 5.40 | 5.15 | 6.00 | 5.00 | 5.00

Source: ChEMBL document CHEMBL1134581, “Synthesis and in vitro antitumor activity of oligonucleotide-tethered and related platinum complexes” (J Med Chem, 2001)
